Experimental findings from ChEMBL document CHEMBL3271997, “Reactions of 2-acyloxyisobutyryl halides with nucleosides. 6. Synthesis and biological evaluation of some 3'-acyl derivatives of 2,2'-anhydro-1-(beta-D-arabinofuranosyl)cytosine hydrochloride” (J Med Chem, 1976) are described below.

The source made the active and inactive calls. The rule behind the calls is not given here. Some results are limits rather than exact numbers.

The test system of series [1] is Vaccinia virus. Put plainly: Antiviral activity against Vaccinia virus IHD infected in African green monkey BGM cells after 6 days by plaque reduction assay. The class given is functional. As to conditions: Orthopoxvirus vaccinia, 144 h, read-out: ED50 (the source's name).
The test system of series [2] is HeLa. Put plainly: Cytotoxicity against human HeLa cells after 48 hrs by Coulter counting analysis. It is filed as functional. As to conditions: read-out: ED50 (the source's name). A digest of the protocol: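 HeLa cells (10⁵) were grown for 2 days at 37° in MEM with 10% bovine serum. The medium was then replaced with fresh medium containing serial compound dilutions. After 48 h, cells were dispersed with 0.02% trypsin and 0.04% versene and counted on a Coulter counter. The result is expressed as ED50 in μg/ml.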

Series [3] has as its system Herpesviridae sp. Put plainly: Antiviral activity against Herpes simplex virus HF infected in African green monkey BGM cells after 6 days by plaque reduction assay. The class given is functional. As to conditions: 144 h, read-out: ED50 (the source's name). A digest of the protocol: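 Quantitative plaque reduction assay. Confluent BGM monolayers were infected with 100-200 pfu of HSV (HF strain) and overlaid with 1.25% agar in MEM with 2.0% bovine serum containing graded compound concentrations. A second overlay with neutral red (1:20000) was added on day 4, and plaques were counted on day 6. ED50, the μM concentration giving 50% plaque reduction, was taken from a probability plot of % inhibition against concentration.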

The test system of series [4] is L1210. Put plainly: Antitumor activity against mouse L1210 cells allografted in BDF1 mouse assessed as increase in life span at 200 mg/kg, ip administered as single dose 24 hrs post-implantation measured up to 30 days relative to control. The class given is functional. As to conditions: route intraperitoneal. The method, boiled down:
(§1)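 BDF1 mice inoculated ip with 1-2 × 10⁵ L1210 cells; 24 h later a single ip dose given as solution or suspension in aqueous 0.9% NaCl, 0.4% polysorbate 80, 0.5% low-viscosity sodium carboxymethylcellulose, 0.9% benzyl alcohol. Mice held on normal diet for 30 days. Groups of eight to ten animals; percent increase in life span versus untreated infected controls, with 30-day survivors counted.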

For series [5], the system named is L1210. Put plainly: Antitumor activity against mouse L1210 cells allografted in BDF1 mouse assessed as survival at 200 mg/kg, ip administered as single dose 24 hrs post-implantation after 30 days. The class given is functional, organism-based. Further details: dose 200 mg/kg. The method, boiled down: (§2)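 BDF1 mice were inoculated ip with 1-2 × 10⁵ L1210 cells. After 24 h, one ip dose was given as a solution or suspension in aqueous 0.9% NaCl, 0.4% polysorbate 80, 0.5% low-viscosity Na carboxymethylcellulose and 0.9% benzyl alcohol. Mice were followed for 30 days, with 8-10 per group. The read-out is % increase in life span versus infected controls, plus the count of 30-day survivors.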

Series [6] concerns L1210. Description: Antitumor activity against mouse L1210 cells allografted in BDF1 mouse assessed as increase in life span at 1000 mg/kg, ip administered as single dose 24 hrs post-implantation measured up to 30 days relative to control. It is filed as functional. As to conditions: route intraperitoneal. A digest of the protocol:
as §1

Series [7] concerns L1210. Put plainly: Antitumor activity against mouse L1210 cells allografted in BDF1 mouse assessed as survival at 1000 mg/kg, ip administered as single dose 24 hrs post-implantation after 30 days. Also noted: dose 1000 mg/kg. It is filed as functional, organism-based. The method, boiled down: as §2
For series [8], the system named is Mus musculus. Description: Toxicity in BDF1 mouse allografted with mouse L1210 cells assessed as reduction in average life span at 1000 mg/kg, ip administered as single dose 24 hrs post-implantation measured up to 30 days relative to control. It is filed as organism-based. Also noted: dose 1000 mg/kg, route intraperitoneal. The settings on record: in vivo. A digest of the protocol:
as §2

Series [9] has as its system Mus musculus. Description: Toxicity in BDF1 mouse allografted with mouse L1210 cells assessed as reduction in survival at 500 mg/kg, ip administered as single dose 24 hrs post-implantation measured up to 30 days relative to control. The settings on record: in vivo. Also noted: dose 500 mg/kg, route intraperitoneal. It is filed as organism-based. The method, boiled down:
as §1

Series [10] relates to Mus musculus. Put plainly: Toxicity in BDF1 mouse allografted with mouse L1210 cells assessed as reduction in survival at 1000 mg/kg, ip administered as single dose 24 hrs post-implantation measured up to 30 days relative to control. The class given is organism-based. Further details: dose 1000 mg/kg, route intraperitoneal. The settings on record: in vivo. A digest of the protocol: as §1

For series [11], the system named is Mus musculus. Put plainly: Toxicity in BDF1 mouse allografted with mouse L1210 cells assessed as reduction in average life span at 500 mg/kg, ip administered as single dose 24 hrs post-implantation measured up to 30 days relative to control. The settings on record: in vivo. Further details: dose 500 mg/kg, route intraperitoneal. It is filed as organism-based. A digest of the protocol: as §2

Turning to `C=CCCCCCCCCC(=O)O[C@H]1[C@@H]2Oc3nc(=N)ccn3[C@@H]2O[C@@H]1CO.Cl`, the EC50 amounted to 510 nM in [1], 0.05 µg/mL in series [2] and 1200 nM in [3]. The ILS at 200 mg/kg in series [4] amounted to 38%. In series [5], the result was inactive.

On to `CCCCCCCCCC(=O)O[C@H]1[C@@H]2Oc3nc(=N)ccn3[C@@H]2O[C@@H]1CO.Cl`, for which the EC50 in series [1] turned out to be 150 nM; in series [2], 0.2 µg/mL; in series [3], 1050 nM. Also, the ILS at 200 mg/kg in series [4] was determined as 35%. For the same compound, the result in [5] was inactive.

Regarding `CC(C)C(=O)O[C@H]1[C@@H]2Oc3nc(=N)ccn3[C@@H]2O[C@@H]1CO.Cl`, the EC50 in series [1] is 1550 nM; in [2] it was 0.2 µg/mL; in series [3], 8800 nM. For the same compound, in series [4], the ILS at 200 mg/kg was determined as 22%. For the same compound, the outcome in [5] was inactive.

For `CCCCCCCCCCCCCCCCCCCC(=O)O[C@H]1[C@@H]2Oc3nc(=N)ccn3[C@@H]2O[C@@H]1CO.Cl`, the EC50 is above 30000 nM in series [1], 0.22 µg/mL in series [2] and above 30000 nM in [3]. In addition, the ILS at 1000 mg/kg in series [6] was above 266%. Besides, the ILS at 200 mg/kg in series [4] is above 281%. In addition, the outcome in series [7] was Active.

For the compound `CCCCCCCC(=O)O[C@H]1[C@@H]2Oc3nc(=N)ccn3[C@@H]2O[C@@H]1CO.Cl`, the EC50 stood at 190 nM in [1], 0.1 µg/mL in series [2] and 720 nM in series [3]. Besides, the ILS is reported as -100% in series [8] and -93% in series [11]. In addition, the Activity entry in series [9] and in series [10] was “Toxic” in each case. In addition, the ILS at 200 mg/kg in series [4] was determined as 34%.

`CCCCCCCCCCCC(=O)O[C@H]1[C@@H]2Oc3nc(=N)ccn3[C@@H]2O[C@@H]1CO.Cl`: the EC50 came to 640 nM in [1], 0.1 µg/mL in [2] and 640 nM in series [3]. In addition, in series [4], the ILS at 200 mg/kg is 40%. In addition, the result in series [5] was inactive.

For the compound `Cl.N=c1ccn2c(n1)O[C@H]1[C@H](OC(=O)c3ccccc3)[C@@H](CO)O[C@H]12`, the EC50 was found to be 5900 nM in series [1], 0.2 µg/mL in [2] and 8200 nM in series [3]. For the same compound, the ILS at 200 mg/kg in [4] is 17%. In addition, the result in [5] was inactive.

As to `CCCCCC(=O)O[C@H]1[C@@H]2Oc3nc(=N)ccn3[C@@H]2O[C@@H]1CO.Cl`, the EC50 in [1] was found to be 230 nM; in series [2] it was 0.1 µg/mL; in series [3], 1550 nM. The ILS at 200 mg/kg in series [4] came to 40%. In addition, the outcome in [5] was inactive.

On to `CCCCCCCC/C=C/CCCCCCCC(=O)O[C@H]1[C@@H]2Oc3nc(=N)ccn3[C@@H]2O[C@@H]1CO.Cl`, for which the figures for the EC50 in [1], in series [2] and in series [3] were 900 nM, 0.09 µg/mL and 1900 nM, respectively. Further, the ILS at 200 mg/kg in series [4] was above 162%.

For `CCCCCCCCCCC(=O)O[C@H]1[C@@H]2Oc3nc(=N)ccn3[C@@H]2O[C@@H]1CO.Cl`, the EC50 in [1] turned out to be 190 nM; in series [2], 0.06 µg/mL; in [3], 460 nM. In [4], the ILS at 200 mg/kg worked out at 87%. The outcome in series [5] was inactive.

Turning to `CCCCCCCCCCCCCCCCCCCCCC(=O)O[C@H]1[C@@H]2Oc3nc(=N)ccn3[C@@H]2O[C@@H]1CO.Cl`, the EC50 is 18500 nM in series [1], 0.38 µg/mL in series [2] and above 30000 nM in series [3]. In addition, the ILS at 1000 mg/kg in [6] is above 240%. Further, in series [4], the ILS at 200 mg/kg was above 169%.

For the compound `CCCCCCCCCCCCCCCCCC(=O)O[C@H]1[C@@H]2Oc3nc(=N)ccn3[C@@H]2O[C@@H]1CO.Cl`, the EC50 in series [1] is 1600 nM; in [2] it was 0.22 µg/mL; in [3], 5450 nM. In series [6], the ILS at 1000 mg/kg was above 257%. Also, in series [4], the ILS at 200 mg/kg was found to be 115%. For the same compound, in series [7], the result was Active. In addition, the result in series [5] was inactive.

As for `CCCCCCCC/C=C\CCCCCCCC(=O)O[C@H]1[C@@H]2Oc3nc(=N)ccn3[C@@H]2O[C@@H]1CO.Cl`, the values for the EC50 in series [1], in series [2] and in series [3] were 670 nM, 0.08 µg/mL and 1200 nM, respectively. In addition, the ILS at 200 mg/kg in series [4] turned out to be 72%. For the same compound, the outcome in series [5] was inactive.

As to `CCCCCCCCCCCCCCCC(=O)O[C@H]1[C@@H]2Oc3nc(=N)ccn3[C@@H]2O[C@@H]1CO.Cl`, the EC50 turned out to be 1200 nM in series [1], 0.2 µg/mL in series [2] and 5500 nM in series [3]. Also, the ILS in series [8] was -20%. Further, the ILS at 200 mg/kg in series [4] is above 191%. Further, the Activity result in series [10] is given as “Toxic”.

Regarding `Cl.N=c1ccn2c(n1)O[C@H]1[C@H](OC(=O)Cc3ccccc3)[C@@H](CO)O[C@H]12`, the EC50 in series [1] amounted to 560 nM; in series [2], 0.07 µg/mL; in series [3] it was 560 nM. Also, in [4], the ILS at 200 mg/kg came to 33%. For the same compound, the result in series [5] was inactive.

Turning to `CCCCCCCCC(=O)O[C@H]1[C@@H]2Oc3nc(=N)ccn3[C@@H]2O[C@@H]1CO.Cl`, the results for the EC50 in series [1], in [2] and in series [3] were 290 nM, 0.05 µg/mL and 400 nM, respectively. Further, the ILS at 200 mg/kg in [4] turned out to be 33%. Also, the result in series [5] was inactive.

In the case of `CCCC(=O)O[C@H]1[C@@H]2Oc3nc(=N)ccn3[C@@H]2O[C@@H]1CO.Cl`, the values for the EC50 in series [1], in [2] and in series [3] were 590 nM, 0.12 µg/mL and 2050 nM, respectively. The ILS at 200 mg/kg in [4] stood at 30%. The result in [5] was inactive.

Turning to `CCCCCCCC/C=C\CCCCCCCCCCCC(=O)O[C@H]1[C@@H]2Oc3nc(=N)ccn3[C@@H]2O[C@@H]1CO.Cl`, the EC50 in [1] is 30000 nM; in [2] it was 0.18 µg/mL; in series [3], above 30000 nM. Moreover, the ILS at 200 mg/kg in series [4] was above 269%.

Regarding `CCC(=O)O[C@H]1[C@@H]2Oc3nc(=N)ccn3[C@@H]2O[C@@H]1CO.Cl`, the values for the EC50 in [1], in series [2] and in series [3] were 600 nM, 0.1 µg/mL and 2550 nM, respectively. Also, the ILS at 200 mg/kg in [4] was 29%. Besides, in [5], the result was inactive.

Turning to `CC(=O)O[C@H]1[C@@H]2Oc3nc(=N)ccn3[C@@H]2O[C@@H]1CO.Cl`, the EC50 is 730 nM in series [1], 0.18 µg/mL in series [2] and 2250 nM in series [3]. Also, the ILS at 1000 mg/kg in series [6] is 87%. Moreover, the ILS at 200 mg/kg in [4] was determined as 37%. Further, the result in [7] and in [5] was inactive.
